ChEMBL document CHEMBL1157373, “Dual targeting of DNA gyrase and topoisomerase IV: target interactions of heteroaryl isothiazolones in Staphylococcus aureus” (Antimicrob Agents Chemother, 2007)
In brackets after ≈: the same amount, converted by molar mass.

Assays:
Staphylococcus aureus [1] = assay: Antibacterial activity against Staphylococcus aureus BSA678 isolate with gyrA Ser84Leu, Ser85Pro and grlA Ser80Phe, Glu84Lys mutant after 24 hrs by broth microdilution method
Staphylococcus aureus [2] = assay: (§1) Antibacterial activity against Staphylococcus aureus ACH-0129 isolate with gyrA Ser84Leu, Glu88Val and grlA Ser80Phe, Ala116Val mutant after 24 hrs by broth microdilution method; type: functional
[3] = Inhibition of Staphylococcus aureus […] topoisomerase 4 grlA S80F mutant decatenation activity assessed as unlinking of DNA microcircles from kinetoplast DNA
How it was run: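 Recombinant S. aureus GrlA (Ser80Phe) and GrlB were mixed 1:1 molar on ice for 10 min. kDNA (0.1 μg) with 2 U enzyme, 30 min at 37°C, in 1 mM ATP, 5 mM MgCl2, 250 mM K-glutamate, 50 mM Tris pH 7.5. Reactions stopped with EDTA, run on 1% agarose-TBE and ethidium-stained, minicircles quantitated. IC50 by nonlinear regression.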

Staphylococcus aureus [4] = assay: Antibacterial activity against Staphylococcus aureus ACH-0204 isolate with gyrA Ser84Leu mutant after 24 hrs by broth microdilution method; type: functional
How it was run: (§2)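 Broth microdilution per CLSI guidelines. MIC taken as the lowest concentration preventing visible growth at 24 h. Each MIC determined at least twice.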

Staphylococcus aureus [5] = assay: Antibacterial activity against Staphylococcus aureus ATCC 33591 isolate after 24 hrs by broth microdilution method; type: functional; settings: ATCC 33591, 24 h
How it was run: as §2

Staphylococcus aureus [6] = assay: Antibacterial activity against Staphylococcus aureus ACH-0186 isolate with gyrA Ser84Leu and grlA Ser80Phe, Ala116Val mutant after 24 hrs by broth microdilution method; type: functional
Staphylococcus aureus [7] = assay: Antibacterial activity against Staphylococcus aureus ACH-0216 isolate with grlA Ser80Phe mutant after 24 hrs by broth microdilution method; type: functional
How it was run: as §2

Staphylococcus aureus [8] = assay: Antibacterial activity against Staphylococcus aureus ATCC 700699 isolate with gyrA Ser84Leu, Glu409Lys and grlA Ser80Phe mutant after 24 hrs by broth microdilution method; type: functional; settings: ATCC 700699, 24 h
Staphylococcus aureus [9] = assay: as §1; type: functional; remark: listed apart in the source
Staphylococcus aureus [10] = assay: Antibacterial activity against Staphylococcus aureus ACH-0141 isolate with gyrA Ser84Leu, Glu88Val and grlA Ser80Phe, Ala116Val mutant assessed as doubling time of bacterial growth at 1 ug/ml; type: functional
How it was run: (§3)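 Overnight cultures in MH or Mueller-Hinton II medium at 37°C with aeration were diluted to OD625 of about 0.05. Turbidity was read every 30 min over the first 7 h. Doubling time was estimated from log OD625 versus time growth curves.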

Staphylococcus aureus [11] = assay: Antibacterial activity against Staphylococcus aureus ACH-0218 isolate with grlA Glu84Lys mutant after 24 hrs by broth microdilution method; type: functional
How it was run: as §2

Staphylococcus aureus [12] = assay: Antibacterial activity against Staphylococcus aureus ACH-0231 isolate with gyrA Ser84Leu, Glu88Lys and grlA Ser80Tyr, Glu84Gly mutant assessed as doubling time of bacterial growth at 1 ug/ml; type: functional
How it was run: as §3

Staphylococcus aureus [13] = assay: Antibacterial activity against Staphylococcus aureus ACH-0186 isolate with gyrA Ser84Leu and grlA Ser80Phe mutant assessed as doubling time of bacterial growth at 1 ug/ml; type: functional
How it was run: as §3

Staphylococcus aureus [14] = assay: Antibacterial activity against Staphylococcus aureus ACH-0192 isolate with gyrA Ser84Leu and grlA Ser80Phe, Ala116Val mutant assessed as doubling time of bacterial growth at 1 ug/ml; type: functional
How it was run: as §3

Staphylococcus aureus [15] = assay: Antibacterial activity against Staphylococcus aureus ACH-0221 isolate with gyrA Ser84Leu mutant after 24 hrs by broth microdilution method; type: functional
How it was run: as §2

DNA gyrase subunit A = DNA gyrase subunit A (Staphylococcus aureus, UniProt P20831, S84L); assay: Inhibition of Staphylococcus aureus DNA gyrase gyrA S84L mutant supercoiling activity assessed as effect on conversion of relaxed pBR322 DNA to supercoiled form
Staphylococcus aureus [16] = assay: Antibacterial activity against Staphylococcus aureus ACH-0206 isolate with gyrA Ser84Leu mutant after 24 hrs by broth microdilution method; type: functional
How it was run: as §2

Staphylococcus aureus [17] = assay: Antibacterial activity against Staphylococcus aureus ACH-0141 isolate with gyrA Ser84Leu, Glu88Val and grlA Ser80Phe, Ala116Val mutant after 24 hrs by broth microdilution method; type: functional
Staphylococcus aureus [18] = assay: Antibacterial activity against Staphylococcus aureus ATCC 700699 isolate with gyrA Ser84Leu, Glu409Lys and grlA Ser80Phe mutant assessed as doubling time of bacterial growth at 1 ug/ml; type: functional
How it was run: as §3

Staphylococcus aureus [19] = assay: Antibacterial activity against Staphylococcus aureus BSA643 isolate with gyrA Ser84Leu and grlA Ser80Tyr, Glu84Gly mutant assessed as doubling time of bacterial growth at 1 ug/ml; type: functional
How it was run: as §3

Staphylococcus aureus [20] = assay: Antibacterial activity against Staphylococcus aureus ACH-0126 isolate with gyrA Ser84Leu and grlA Ser80Phe mutant after 24 hrs by broth microdilution method; type: functional
Staphylococcus aureus [21] = assay: Antibacterial activity against Staphylococcus aureus ACH-0201 isolate with gyrA Ser84Leu, Glu88Val and grlA Ser80Phe, Ala116Val mutant assessed as doubling time of bacterial growth at 1 ug/ml; type: functional
How it was run: as §3

Staphylococcus aureus [22] = assay: Antibacterial activity against Staphylococcus aureus ACH-0203 isolate with gyrA Ser84Leu and grlA Ser80Phe, Ala116Val mutant assessed as doubling time of bacterial growth at 1 ug/ml; type: functional
How it was run: as §3

Staphylococcus aureus [23] = assay: Antibacterial activity against Staphylococcus aureus ACH-0129 isolate with gyrA Ser84Leu, Glu88Val and grlA Ser80Phe, Ala116Val mutant assessed as doubling time of bacterial growth at 1 ug/ml; type: functional
How it was run: as §3

Staphylococcus aureus [24] = assay: Antibacterial activity against Staphylococcus aureus ACH-0192 isolate with gyrA Ser84Leu and grlA Ser80Phe, Ala116Val mutant after 24 hrs by broth microdilution method; type: functional
Staphylococcus aureus [25] = assay: Antibacterial activity against Staphylococcus aureus ACH-0210 isolate with gyrA Ser84Leu and grlA Ser80Phe mutant after 24 hrs by broth microdilution method; type: functional
Staphylococcus aureus [26] = assay: Antibacterial activity against Staphylococcus aureus ACH-0231 isolate with gyrA Ser84Leu, Glu88Lys and grlA Ser80Tyr, Glu84Gly mutant after 24 hrs by broth microdilution method; type: functional
Staphylococcus aureus [27] = assay: Antibacterial activity against Staphylococcus aureus ACH-0201 isolate with gyrA Ser84Leu, Glu88Val and grlA Ser80Phe, Ala116Val mutant after 24 hrs by broth microdilution method; type: functional
[28] = Inhibition of Staphylococcus aureus wild-type topoisomerase 4 decatenation activity assessed as unlinking of DNA microcircles from kinetoplast DNA
How it was run: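 S. aureus topo IV reconstituted from His-purified recombinant GrlA and GrlB (E. coli BL21(DE3)pLysS expression), mixed 1:1 molar on ice 10 min. 0.1 μg catenated kDNA with 2 U enzyme, 30 min at 37°C in 1 mM ATP, 5 mM DTT, 5 mM MgCl2, 50 μg/ml BSA, 50 mM Tris-HCl pH 7.5, 250 mM potassium glutamate. Products on 1% agarose gel, ethidium-stained, quantitated; IC50 by nonlinear regression.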

Staphylococcus aureus [29] = assay: Antibacterial activity against Staphylococcus aureus ATCC 29213 after 24 hrs by broth microdilution method; type: functional; settings: ATCC 29213, 24 h
How it was run: as §2

Staphylococcus aureus [30] = assay: Antibacterial activity against Staphylococcus aureus NY2746 isolate with gyrA Ser84Leu and grlA Ser80Phe mutant after 24 hrs by broth microdilution method; type: functional
Staphylococcus aureus [31] = assay: Antibacterial activity against Staphylococcus aureus ACH-0126 isolate with gyrA Ser84Leu and grlA Ser80Phe mutant assessed as doubling time of bacterial growth at 1 ug/ml; type: functional
How it was run: as §3

Staphylococcus aureus [32] = assay: Antibacterial activity against Staphylococcus aureus ACH-0203 isolate with gyrA Ser84Leu and grlA Ser80Phe, Ala116Val mutant after 24 hrs by broth microdilution method; type: functional
How it was run: as §2

Staphylococcus aureus [33] = assay: Antibacterial activity against Staphylococcus aureus BSA678 isolate with gyrA Ser84Leu, Ser85Pro and grlA Ser80Phe, Glu84Lys mutant assessed as doubling time of bacterial growth at 1 ug/ml
Staphylococcus aureus [34] = assay: Antibacterial activity against Staphylococcus aureus ATCC 29213 assessed as doubling time of bacterial growth at 1 ug/ml; type: functional
How it was run: as §3

Staphylococcus aureus [35] = assay: Antibacterial activity against Staphylococcus aureus BSA643 isolate with gyrA Ser84Leu and grlA Ser80Tyr, Glu84Gly mutant after 24 hrs by broth microdilution method; type: functional
Staphylococcus aureus [36] = assay: Antibacterial activity against Staphylococcus aureus NY2746 isolate with gyrA Ser84Leu and grlA Ser80Phe mutant assessed as doubling time of bacterial growth at 1 ug/ml; type: functional
How it was run: as §3

Staphylococcus aureus [37] = assay: Antibacterial activity against Staphylococcus aureus ACH-0130 isolate with gyrA Ser84Leu, Glu88Val and grlA Ser80Phe, Ala116Val mutant assessed as doubling time of bacterial growth at 1 ug/ml; type: functional
How it was run: as §3

| SMILES | MIC (Staphylococcus aureus [1]) [µg/mL] | MIC (Staphylococcus aureus [4]) [µg/mL] | MIC (Staphylococcus aureus [5]) [µg/mL] | MIC (Staphylococcus aureus [6]) [µg/mL] | MIC (Staphylococcus aureus [7]) [µg/mL] | MIC (Staphylococcus aureus [8]) [µg/mL] | MIC (Staphylococcus aureus [9]) [µg/mL] | MIC (Staphylococcus aureus [11]) [µg/mL] | MIC (Staphylococcus aureus [15]) [µg/mL] | MIC (Staphylococcus aureus [16]) [µg/mL] | MIC (Staphylococcus aureus [17]) [µg/mL] | MIC (Staphylococcus aureus [20]) [µg/mL] | MIC (Staphylococcus aureus [24]) [µg/mL] | MIC (Staphylococcus aureus [25]) [µg/mL] | MIC (Staphylococcus aureus [26]) [µg/mL] | MIC (Staphylococcus aureus [27]) [µg/mL] | MIC (Staphylococcus aureus [29]) [µg/mL] | MIC (Staphylococcus aureus [30]) [µg/mL] | MIC (Staphylococcus aureus [32]) [µg/mL] | MIC (Staphylococcus aureus [35]) [µg/mL] | other results |
| --- | --- | --- | --- | --- | --- | --- | --- | --- | --- | --- | --- | --- | --- | --- | --- | --- | --- | --- | --- | --- | --- |
| COc1c(-c2ccnc(C)c2)c(F)cc2c(=O)c3c(=O)[nH]sc3n(C3CC3)c12 | 0.5 (≈ 1.26 µM) | 0.016 (≈ 0.0403 µM) | 0.004 (≈ 0.0101 µM) | 0.5 (≈ 1.26 µM) | 0.008 (≈ 0.0201 µM) | 0.25 (≈ 0.629 µM) | 0.5 (≈ 1.26 µM) | 0.008 (≈ 0.0201 µM) | 0.03 (≈ 0.0755 µM) | 0.015 (≈ 0.0377 µM) | 2 (≈ 5.03 µM) | 0.125 (≈ 0.315 µM) | 0.5 (≈ 1.26 µM) | 0.125 (≈ 0.315 µM) | 2 (≈ 5.03 µM) | 2 (≈ 5.03 µM) | 0.004 (≈ 0.0101 µM) | 0.25 (≈ 0.629 µM) | 1 (≈ 2.52 µM) | 0.125 (≈ 0.315 µM) | MIC (Staphylococcus aureus [2]): 0.5 µg/mL (≈ 1.26 µM); IC50 [3]: 15.8 µM; Time (Staphylococcus aureus [10]): 340 min; Time (Staphylococcus aureus [12]): 35 min; Time (Staphylococcus aureus [13]): 34 min; Time (Staphylococcus aureus [14]): 121 min; IC50 (DNA gyrase subunit A): 52.3 µM; Time (Staphylococcus aureus [18]): 39 min; Time (Staphylococcus aureus [19]): 38 min; Time (Staphylococcus aureus [21]): 180 min; Time (Staphylococcus aureus [22]): 338 min; Time (Staphylococcus aureus [23]): 40 min; IC50 [28]: 1 µM; Time (Staphylococcus aureus [31]): 34 min; Time (Staphylococcus aureus [33]): 42 min; Time (Staphylococcus aureus [34]): 30 min; Time (Staphylococcus aureus [36]): 33 min; Time (Staphylococcus aureus [37]): 52 min |
| Cc1cc(-c2cc3c(cc2F)c(=O)c2c(=O)[nH]sc2n3C2CC2)ccn1 | 4 (≈ 10.9 µM) | 0.03 (≈ 0.0817 µM) | 0.004 (≈ 0.0109 µM) | 0.5 (≈ 1.36 µM) | 0.016 (≈ 0.0435 µM) | 0.25 (≈ 0.68 µM) | 4 (≈ 10.9 µM) | 0.08 (≈ 0.218 µM) | 0.03 (≈ 0.0817 µM) | 0.03 (≈ 0.0817 µM) | 16 (≈ 43.5 µM) | 0.5 (≈ 1.36 µM) | 2 (≈ 5.44 µM) | 0.5 (≈ 1.36 µM) | 16 (≈ 43.5 µM) | 8 (≈ 21.8 µM) | 0.008 (≈ 0.0218 µM) | 0.5 (≈ 1.36 µM) | 2 (≈ 5.44 µM) | 0.25 (≈ 0.68 µM) | MIC (Staphylococcus aureus [2]): 4 µg/mL (≈ 10.9 µM) |
| CC[n+]1c(-c2ccccc2)c2cc(N)ccc2c2ccc(N)cc21.[Br-] [HOMIDIUM BROMIDE] | 4 | 4 | 16 | 1 | 4 | > 64 | 4 | 16 | 16 | 4 | 4 | 4 | 2 | 2 | 16 | 2 | 4 | 16 | 32 | 16 |  |
